The source of these data is ChEMBL document CHEMBL1156325, “Novel acyl coenzyme A (CoA): diacylglycerol acyltransferase-1 inhibitors: synthesis and biological activities of diacylethylenediamine derivatives” (Bioorg Med Chem, 2010).

As a reminder, the IC50 is the concentration at which inhibition is half-maximal. The term solubility denotes the concentration that dissolves in the medium under given conditions.

Data set [1] can be described thus: Metabolic stability in mouse liver microsomes at 1 umol/L after 20 mins by HPLC assessed per mg of protein. It is filed as ADME, Microsome. To be noted: read-out: Stability. An outline of the steps: (§1)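 Hepatic microsomes (0.2 mg/mL protein) were incubated at 37 °C for 0 and 20 min with an NADPH-generating system added at 10% of reaction volume. The system held 50 mmol/L MgCl₂, 50 mmol/L glucose-6-phosphate, 5 mmol/L β-NADP⁺ and 15 unit/mL G6PDH. Reactions were stopped with an equal volume of acetonitrile, run in duplicate. Parent disappearance was measured by HPLC-UV and expressed as %/min/mg.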
In general terms: Liver microsomes are a subcellular fraction often used to study metabolism.

For data set [2], the target named is T1, Diacylglycerol O-acyltransferase 1 (Mus musculus, UniProt Q9Z2A7).
T1 sequence (Q9Z2A7 whole entry): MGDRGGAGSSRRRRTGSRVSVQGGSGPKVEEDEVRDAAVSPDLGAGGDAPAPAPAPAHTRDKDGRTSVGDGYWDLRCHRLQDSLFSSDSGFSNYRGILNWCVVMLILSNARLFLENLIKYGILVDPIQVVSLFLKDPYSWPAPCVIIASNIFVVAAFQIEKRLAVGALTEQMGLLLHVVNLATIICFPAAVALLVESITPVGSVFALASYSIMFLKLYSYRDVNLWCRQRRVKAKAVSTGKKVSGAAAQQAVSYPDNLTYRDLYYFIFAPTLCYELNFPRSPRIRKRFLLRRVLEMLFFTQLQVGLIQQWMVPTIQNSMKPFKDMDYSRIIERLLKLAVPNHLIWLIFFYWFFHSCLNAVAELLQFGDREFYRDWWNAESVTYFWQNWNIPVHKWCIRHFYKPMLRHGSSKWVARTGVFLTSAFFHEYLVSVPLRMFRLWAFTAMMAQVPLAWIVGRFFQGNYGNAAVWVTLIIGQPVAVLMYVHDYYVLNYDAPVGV
The experiment in a line: Inhibition of DGAT1 in mouse C2C12 cells assessed as suppression of [14C]triglyceride accumulation pretreated for 20 mins before [14C]oleic acid challenge measured after 20 mins by TLC analysis. It is filed as cell-based. An outline of the steps:
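C2C12 cell suspension (10⁶ cells/mL final) was preincubated with serial compound dilutions at 37 °C for 20 min. [¹⁴C]-oleic acid substrate was then added with 0.001% fatty-acid-free BSA, 0.2% ethanol and 0.1% DMSO final. After 20 min at 37 °C, reactions were stopped with chloroform/methanol (1:2). Chloroform-phase lipids were separated by TLC (hexane/ether/ethyl acetate/acetic acid 255:30:15:0.6).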

Data set [3] in a line: Metabolic stability in human liver microsomes at 1 umol/L after 20 mins by HPLC assessed per mg of protein. To be noted: read-out: Stability. It is filed as ADME, Microsome. In a few lines: as §1
Data set [4] is described as follows: Metabolic stability in rat liver microsomes at 1 umol/L after 20 mins by HPLC assessed per mg of protein. To be noted: read-out: Stability. It is filed as ADME, Microsome. In a few lines: as §1
Data set [5] concerns the target T2, Diacylglycerol O-acyltransferase 1 (Homo sapiens, UniProt O75907).
T2 sequence (O75907 whole entry): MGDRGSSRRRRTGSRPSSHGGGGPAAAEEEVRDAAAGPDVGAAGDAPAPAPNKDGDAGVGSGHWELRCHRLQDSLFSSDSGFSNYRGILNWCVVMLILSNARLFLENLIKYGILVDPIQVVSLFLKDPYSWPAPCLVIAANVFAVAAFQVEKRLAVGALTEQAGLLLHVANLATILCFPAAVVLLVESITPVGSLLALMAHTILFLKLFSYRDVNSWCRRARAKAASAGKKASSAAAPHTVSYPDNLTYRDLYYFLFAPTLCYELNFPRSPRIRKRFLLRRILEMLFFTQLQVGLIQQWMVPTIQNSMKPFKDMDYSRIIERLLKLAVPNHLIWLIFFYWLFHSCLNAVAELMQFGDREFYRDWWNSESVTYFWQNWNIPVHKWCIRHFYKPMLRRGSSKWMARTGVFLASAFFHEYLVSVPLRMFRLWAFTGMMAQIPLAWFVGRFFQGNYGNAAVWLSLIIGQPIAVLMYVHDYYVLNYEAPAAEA
The experiment in a line: Inhibition of human DGAT1 expressed in baculovirus infected Sf9 cells using [14C]oleoyl-CoA after 15 mins by TLC analysis.

Data set [6] concerns Mus musculus. The experiment in a line: Antiobesity activity in C57BL/6 mouse assessed as reduction in mesenteric white adipose tissue weight at 3 mg/kg, po BID for 4 weeks. It is filed as functional. Details: scale not given: the % may be the effect or the level left. An outline of the steps:
(§2)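 C57BL/6 mice fed a high-fat diet were dosed orally b.i.d. at 3 mg/kg as a 0.5% MC suspension for four weeks. Endpoints were body weight gain, total food intake, and mesenteric, perirenal and subcutaneous white adipose tissue weights.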

In data set [7] the test system is Mus musculus. The experiment in a line: Antiobesity activity in C57BL/6 mouse assessed as reduction in subcutaneous white adipose tissue weight at 3 mg/kg, po BID for 4 weeks. It is filed as functional. Details: scale not given: the % may be the effect or the level left. In a few lines:
as §2

The subject of data set [8] is Mus musculus. The experiment in a line: Toxicity in C57BL/6 mouse assessed as effect on total food intake at 3 mg/kg, po BID for 4 weeks. It is filed as organism-based. Details: dose 3 mg/kg, route oral. To be noted: in vivo, 672 h. An outline of the steps:
as §2

Data set [9] has as its system Mus musculus. The experiment in a line: Antiobesity activity in C57BL/6 mouse assessed as reduction in body weight gain at 3 mg/kg, po BID for 4 weeks. More on the design: scale not given: the % may be the effect or the level left. The format is functional. An outline of the steps:
as §2

Data set [10] deals with Mus musculus. The experiment in a line: Antiobesity activity in C57BL/6 mouse assessed as reduction in perirenal white adipose tissue weight at 3 mg/kg, po BID for 4 weeks. The format is functional. More on the design: scale not given: the % may be the effect or the level left. In a few lines: as §2
Data set [11] is described as follows: Solubility at pH 6.8. As to conditions: buffer. It is filed as physicochemical.

Converted amounts (≈) assume the structure as drawn.

Turning to `CCOc1ccc(C(=O)NCCNC(=O)c2nn(-c3ccccc3)cc2C)cc1`, the remaining at 20 min, 1 µM in data set [1] amounted to 14%; in data set [3] it was 12%; in data set [4] it was 12%. Moreover, the 50% inhibitory concentration (IC50) in [2] is 1200 nM.

On to `CCOc1cccc(C(=O)NCCNC(=O)c2cn(-c3ccccc3)nc2C(F)(F)F)c1`, for which the remaining at 20 min, 1 µM in [1] came out at 19%; in [3], 14%; in data set [4], 8.3%. Moreover, in [2], the IC50 stood at 5100 nM.

The molecule `CCOc1ccc(C(=O)NC[C@@H](CO)NC(=O)c2cn(-c3ccccc3)nc2C(F)(F)F)cc1` displayed an IC50 in data set [5] of over 10000 nM.

As to `CCOc1ccc(C(=O)N[C@@H](CO)CNC(=O)c2cn(-c3ccccc3)nc2C(F)(F)F)cc1`, the IC50 in [5] is over 10000 nM.

`CCOc1ccc(C(=O)N[C@H](CO)CNC(=O)c2cn(-c3ccccc3)nc2C(F)(F)F)cc1` displayed a 50% inhibitory concentration (IC50) in [5] of over 10000 nM.

`O=C(NCCNC(=O)c1cn(-c2ccccc2)nc1C(F)(F)F)c1ccc(OCC(F)(F)F)nc1`: the results for the remaining at 20 min, 1 µM in data set [1], in data set [3] and in data set [4] were 0%, 2.1% and 0.4%, respectively. Further, the Activity with Mus musculus [6] is given as -25%; in the data set with Mus musculus [7] it was -2.8%; with Mus musculus [8] it was “Non-toxic”; in the data set on Mus musculus [9], -75%; with Mus musculus [10], -12%. For the same molecule, the IC50 in [2] was determined as 44 nM.

Take `CCOc1ccc(C(=O)NCCNC(=O)c2nc(-c3ccccc3)c(Cc3ccccc3)s2)cc1`: the remaining at 20 min, 1 µM stood at 17% in data set [1], 10% in data set [3] and 14% in data set [4]. Also, the solubility in [11] was under 0.05 µg/mL.

For `CCOc1ccc(C(=O)NCCNC(=O)c2cn(-c3ccccc3)nc2C(F)(F)F)cn1`, the remaining at 20 min, 1 µM in [1] is 2.5%; in data set [3], 5.1%; in data set [4], 3.4%. The IC50 in [2] was 87 nM.

In the case of `CCOc1ccc(C(=O)NCCNC(=O)c2cn(-c3ccccc3O)nc2C(F)(F)F)cc1`, the remaining at 20 min, 1 µM in data set [1] was found to be 0.5%; in [3] it was 5.7%; in data set [4] it was 18%. Also, the IC50 in data set [2] was found to be 610 nM.

Consider `O=C(NCCNC(=O)c1cn(-c2ccccc2)nc1C(F)(F)F)c1ccc(Cl)nc1`, for which the remaining at 20 min, 1 µM in [1] was determined as 0%; in data set [3] it was 2.2%; in [4], 1.1%. In addition, in data set [2], the half-maximal inhibitory concentration (IC50) stood at 370 nM.

Take `CCOc1ccc(C(=O)NCCNC(=O)c2cn(Cc3ccccc3)nc2C(F)(F)F)cc1`: the remaining at 20 min, 1 µM in data set [1] was 7.5%; in [3] it was 5.5%; in [4] it was 18%.

As for `CCOc1ccc(C(=O)NCCNC(=O)c2cn(C3CCCCC3)nc2C(F)(F)F)cc1`, the remaining at 20 min, 1 µM in data set [1] is 7.8%; in data set [3], 8.7%; in data set [4], 11%. Also, the IC50 in [2] was 650 nM.

For `CCOc1ccc(C(=O)NCCNC(=O)c2cn(-c3ccc(OCC)cc3)nc2C(F)(F)F)cc1`, the remaining at 20 min, 1 µM was found to be 14% in [1], 7.5% in data set [3] and 8.7% in [4]. Moreover, the IC50 in data set [2] is 380 nM.

Regarding `CCOc1ccc(C(=O)NCCNC(=O)c2cn(-c3cccnc3)nc2C(F)(F)F)cc1`, the IC50 in [2] worked out at 3400 nM.

Turning to `CCOc1ccc(C(=O)NCCNC(=O)c2cn(-c3ccccn3)nc2C(F)(F)F)cc1`, the remaining at 20 min, 1 µM in [1] stood at 7%; in [3], 14%; in data set [4], 10%. Besides, the IC50 in [2] is 91 nM.

Turning to `CCOc1ccc(C(=O)NCCNC(=O)c2cn(-c3cccc(OCC)c3)nc2C(F)(F)F)cc1`, the remaining at 20 min, 1 µM in data set [1] worked out at 6.5%; in [3], 7.4%; in data set [4] it was 7.1%. The IC50 in data set [2] was 600 nM.

Molecule `CCOc1ccc(C(=O)NC[C@H](CO)NC(=O)c2cn(-c3ccccc3)nc2C(F)(F)F)cc1` showed an IC50 in data set [5] of over 10000 nM.

With `CCOc1ccc(C(=O)NCCNC(=O)c2cn(-c3ccccc3)nc2C(F)(F)F)cc1`, the results for the remaining at 20 min, 1 µM in data set [1], in data set [3] and in data set [4] were 7%, 9% and 6.5%, respectively. Further, the solubility in data set [11] stood at 1.1 µg/mL (≈ 2.46 µM). Besides, the IC50 in data set [2] was determined as 77 nM.

Regarding `CCOc1cc(C)c(C(=O)CCC(=O)Nc2nc(-c3ccccc3)c(Cc3ccccc3)s2)cc1OCC`, the remaining at 20 min, 1 µM amounted to 16% in [1], 13% in [3] and 11% in data set [4]. The solubility in [11] amounted to 0.08 µg/mL (≈ 0.151 µM).

`O=C(NCCNC(=O)c1cn(-c2ccccc2)nc1C(F)(F)F)c1ccc(-n2cccn2)cc1`: the remaining at 20 min, 1 µM in data set [1] amounted to 3.5%; in data set [3], 5.9%; in data set [4], 6.5%. Also, the IC50 in data set [2] is 400 nM.

As to `CCOc1ccc(C(=O)NCCNC(=O)c2cn(-c3ccc(Cl)cc3)nc2C(F)(F)F)cc1`, the values for the remaining at 20 min, 1 µM in data set [1], in data set [3] and in [4] were 3.4%, 4.5% and 7.2%, respectively. Besides, the IC50 in data set [2] was found to be 1500 nM.

With `CCOc1ccc(C(=O)NCCNC(=O)c2cn(-c3ccccc3)nc2C)cc1`, the remaining at 20 min, 1 µM in [1] was determined as 2.5%; in data set [3], 5%; in data set [4] it was 5.8%. Besides, the IC50 in data set [2] is 260 nM.

`O=C(NCCNC(=O)c1cn(-c2ccccc2)nc1C(F)(F)F)c1ccc(Cl)cn1`: the figures for the remaining at 20 min, 1 µM in data set [1], in data set [3] and in [4] were 1.8%, 4.8% and 2.6%, respectively. In addition, the IC50 in data set [2] is 1200 nM.

Consider `CCOc1ccc(C(=O)NCCNC(=O)c2cn(-c3ccncc3)nc2C(F)(F)F)cc1`, for which, in data set [2], the IC50 was over 10000 nM.
